Substitutions are numbered along the chain they refer to. pIC50: −log10 of the molar value. One block for each molecule: values may come before it.
How the values were obtained:
[1] = biological target: T1, PME-1 (Mus musculus, UniProt Q8BVQ5); experiment: Gel-based competitive ABPP with FP-Rh, PME-1 in mouse brain soluble proteome; type: biochemical
T1 sequence (Q8BVQ5 1-386): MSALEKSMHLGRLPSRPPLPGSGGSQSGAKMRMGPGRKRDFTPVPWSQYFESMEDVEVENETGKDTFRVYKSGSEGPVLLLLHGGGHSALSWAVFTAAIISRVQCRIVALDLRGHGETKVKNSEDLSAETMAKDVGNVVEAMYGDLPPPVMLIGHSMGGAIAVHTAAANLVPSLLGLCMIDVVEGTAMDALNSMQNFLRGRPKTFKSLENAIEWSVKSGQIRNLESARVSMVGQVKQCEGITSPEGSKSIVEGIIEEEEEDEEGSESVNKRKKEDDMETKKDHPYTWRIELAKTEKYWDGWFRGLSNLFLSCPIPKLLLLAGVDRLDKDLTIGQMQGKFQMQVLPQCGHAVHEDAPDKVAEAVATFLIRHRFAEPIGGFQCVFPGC
How it was run: (§1)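 Soluble proteomes diluted to 1 mg/mL in PBS (pH 7.5) and preincubated with compound or DMSO for 30 min at 25 °C. FP-rhodamine then added (2 μM final) for 45 min. Reactions quenched with reducing SDS loading buffer, separated by 10% SDS-PAGE, and serine hydrolase activity read by in-gel fluorescence scanning.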

[2] = test system: other SHs in human cell lysates; experiment: Gel-based competitive ABPP, other SHs in human cell proteomes/lysates; type: biochemical; settings: human cell proteomes
[3] = test system: PP2A methylation state; experiment: PP2A methylation state in HEK 293T cells stably overexpressing PME-1; type: cell-based, human; settings: 20 μM, 1 h
How it was run: (§2)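 Compound or DMSO added to the medium of HEK 293T cells at 37 °C. Total sonicated cell extract diluted to 2 mg/mL in PBS, run on reducing 10% SDS-PAGE, and immunoblotted with demethylated-specific (4b7), methylated-specific (2A10) and total PP2A antibodies plus α-tubulin. Bands quantified by fluorescence imaging. Mean ± SEM, n = 3; compared with DMSO-treated cells.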

[4] = test system: other SHs; type: biochemical, mouse; settings: Off-targets are defined as SHs with >50% inhibition at 50 μM; Table 1 series
How it was run: as §1

[5] = biological target: T2, PME-1 (Homo sapiens, UniProt Q9Y570); experiment: PME-1 IC50 by gel-based competitive ABPP in soluble proteomes; type: biochemical; settings: Table 2 series
T2 sequence (Q9Y570 2-386 limits assumed): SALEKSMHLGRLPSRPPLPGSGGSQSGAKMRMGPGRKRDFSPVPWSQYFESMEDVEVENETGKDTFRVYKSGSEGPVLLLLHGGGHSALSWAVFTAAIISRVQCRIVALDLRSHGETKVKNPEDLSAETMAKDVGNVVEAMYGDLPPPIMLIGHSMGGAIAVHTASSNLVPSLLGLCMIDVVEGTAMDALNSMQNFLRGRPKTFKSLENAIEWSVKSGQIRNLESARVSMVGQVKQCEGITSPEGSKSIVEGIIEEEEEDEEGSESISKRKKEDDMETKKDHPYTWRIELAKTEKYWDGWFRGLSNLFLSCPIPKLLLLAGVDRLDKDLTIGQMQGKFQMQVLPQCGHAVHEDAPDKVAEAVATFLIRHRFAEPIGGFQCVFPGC

[6] = test system: demethylated form of PP2A; experiment: PP2A methylation state in untransfected HEK 293T cells; type: cell-based, human; settings: 1 hour, basal PME-1
How it was run: as §2

[7] = biological target: T2, PME-1; settings: read-out: PME-1 IC50; cited from earlier work
[8] = biological target: T3, Purified wild-type PME-1 (Homo sapiens, UniProt Q9Y570); experiment: Reversibility of PME-1 inhibition; type: biochemical; settings: PME-1 500 nM, compound 50 μM
T3 sequence (Q9Y570 1-386): T1 sequence (Q8BVQ5 1-386) with T42S, G114S, S123P, V150I, A167S, A168S, V268I, N269S

[9] = test system: other SHs; experiment: In situ gel-based competitive ABPP, other SHs in HEK 293T cells; type: cell-based, human; settings: up to 100 μM compound, 1 h
How it was run: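 HEK 293T cells treated in culture with a concentration range of compound or DMSO for 1 h at 37 °C, then harvested and sonicated in PBS (pH 7.5). Soluble fraction (64,000g supernatant) diluted to 1 mg/mL and labelled with FP-rhodamine (2 μM, 45 min, 25 °C). Resolved by 10% SDS-PAGE and read by in-gel fluorescence scanning.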

[10] = biological target: T4, PME-1 (Homo sapiens, UniProt Q9Y570); experiment: In situ competitive SILAC-ABPP; type: cell-based; settings: HEK 293T cells, 20 μM, 1 h
T4 sequence (Q9Y570 1-386): T1 sequence (Q8BVQ5 1-386) with T42S, G114S, S123P, V150I, A167S, A168S, V268I, N269S

[11] = test system: 35 other SHs detected in HEK 293T cells; experiment: In situ competitive SILAC-ABPP; type: cell-based, human; settings: 20 μM, 1 h
How it was run: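 HEK 293T cells SILAC-labelled with light or heavy Lys/Arg. Light cells given compound and heavy cells DMSO, 1 h at 37 °C. Soluble and membrane proteomes (0.5 mg each) mixed 1:1 and labelled with FP-biotin (5 μM, 1 h, 25 °C). Streptavidin enrichment, on-bead trypsin digestion, then MudPIT LC-MS/MS. Light/heavy ratios taken for SHs with ≥2 quantifiable peptides, normalised to a DMSO/DMSO control.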

[12] = test system: CA-Rh or SE-Rh-labeled proteins; experiment: CA-Rh / SE-Rh probe labeling of soluble proteomes from treated HEK 293T cells; type: cell-based, human; settings: 100 μM, relative to DMSO-treated samples
How it was run: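 Compound or DMSO added to the culture medium of HEK 293T cells at 37 °C. Cells washed, scraped, pelleted, and sonicated in ice-cold PBS (pH 7.5). Soluble fraction isolated at 64,000g for 45 min at 4 °C and diluted to 1 mg/mL. Labelled with CA-rhodamine or SE-rhodamine (5 μM, 1 h, 25 °C), resolved by reducing 10% SDS-PAGE, and scanned for in-gel fluorescence.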

- PME-1 activity (in words) [1]: inactive
Compound: CS(=O)(=O)/C(C#N)=C/c1ccc[nH]1 [Cmpd 7, (E)-2-(methylsulfonyl)-3-(1H-pyrrol-2-yl)acrylonitrile]

- PME-1 activity (in words) [1]: inactive
Compound: CS(=O)(=O)/C(C#N)=C/c1ccccc1 [Cmpd 8, (E)-2-(methylsulfonyl)-3-phenylacrylonitrile]

Compound: CS(=O)(=O)/C(C#N)=C/c1cccn1S(=O)(=O)c1ccccc1 [Cmpd 2]
- Cross-reactivity with additional SHs [2]: acyl-peptide hydrolase (APEH) and an unidentified 30 kDa SH

Compound: N#C/C(=C\c1cccn1S(=O)(=O)c1cccc(C#N)c1)S(=O)(=O)c1ccc(F)cc1 [Cmpd 27, (E)-3-(2-(2-cyano-2-(4-fluorophenylsulfonyl)vinyl)-1H-pyrrol-1-ylsulfonyl)benzonitrile]
- Effect on the methylated form of PP2A [3]: significantly increased

- PME-1 activity (in words) [1]: two-fold less potent
Compound: N#CC(C#N)=Cc1cccn1S(=O)(=O)c1ccccc1 [Cmpd 17, 2-((1-(phenylsulfonyl)-1H-pyrrol-2-yl)methylene)malononitrile]
- Off-targets [4]: increased activity against a 40 kDa SH

- PME-1 activity (in words) [5]: no activity
Compound: CS(=O)(=O)/C(C#N)=C/c1cccn1S(=O)(=O)c1c(F)c(F)c(F)c(F)c1F [Cmpd 22, (E)-2-(methylsulfonyl)-3-(1-((perfluorophenyl)sulfonyl)-1H-pyrrol-2-yl)acrylonitrile]

- PME-1 activity (in words) [1]: inactive
Compound: CS(=O)(=O)C(C#N)Cc1cccn1S(=O)(=O)c1ccccc1 (centres unmarked) [Cmpd 3, 2-(methylsulfonyl)-3-(1-(phenylsulfonyl)-1H-pyrrol-2-yl)propanenitrile]

- PME-1 activity (in words) [1]: inactive
Compound: CS(=O)(=O)/C(C#N)=C/c1ccc([N+](=O)[O-])cc1 [Cmpd 9, (E)-2-(methylsulfonyl)-3-(4-nitrophenyl)acrylonitrile]

Compound: COC(=O)N1C(=O)[C@](c2ccccc2)(C2CCCC2)N1C(=O)OC (stereo in doubt) [Cmpd 1, reference compound]
- Effect on the demethylated form of PP2A ([6]; 500 nM): decreased the demethylated form of PP2A
- pIC50 [7]: ~8.00

- PME-1 activity (in words) [1]: did not inhibit PME-1
Compound: CS(=O)(=O)C(=Cc1cccn1S(=O)(=O)c1ccccc1)S(C)(=O)=O [Cmpd 16, 2-(2,2-bis(methylsulfonyl)vinyl)-1-(phenylsulfonyl)-1H-pyrrole]

Compound: N#C/C(=C\c1cccn1S(=O)(=O)c1cccc([N+](=O)[O-])c1)S(=O)(=O)c1ccc(F)cc1 [Cmpd 28, (E)-2-(4-fluorophenylsulfonyl)-3-(1-(3-nitrophenylsulfonyl)-1H-pyrrol-2-yl)acrylonitrile]
- Recovery of enzyme activity after gel filtration [8]: not observed
- Cross-reactivity with other SHs in situ [9]: without any observed cross-reactivity
- in situ inhibition of PME-1 (SILAC-ABPP) [10]: complete in situ inhibition
- Activity against other SHs (SILAC-ABPP) [11]: no activity
- Change of intensity of CA-Rh or SE-Rh-labeled proteins [12]: did not alter the intensity
- Effect on the methylated form of PP2A [3]: significantly increased
- Effect on the demethylated form of PP2A ([6]; 20 μM): decreased the demethylated form of PP2A

- PME-1 activity (in words) [1]: inactive
Compound: CS(=O)(=O)/C(=C/c1cccn1S(=O)(=O)c1ccccc1)CN [Cmpd 4, (E)-2-(methylsulfonyl)-3-(1-(phenylsulfonyl)-1H-pyrrol-2-yl)prop-2-en-1-amine]
